Measured values reported in ChEMBL document CHEMBL1944596, “7,8-dichloro-1-oxo-β-carbolines as a versatile scaffold for the development of potent and selective kinase inhibitors with unusual binding modes” (J Med Chem, 2012).

Tests used:
[1] = target: Serine/threonine-protein kinase 33 (Homo sapiens) (UniProt Q9BYT3); assay: Binding affinity to STK33 assessed as change in thermal denaturation at 10 uM by thermal stability shift assay
How it was run: (§1)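 Each compound was screened across a kinase panel by thermal stability shift assay. The read-out was the shift in protein melting temperature (ΔTm, in °C) relative to the unliganded kinase. A ΔTm of 4.0 °C served as the hit cutoff.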

[2] = target: T1, Myosin light chain kinase family member 4 (Homo sapiens) (UniProt Q86YV6); assay: Binding affinity to SGK085 assessed as change in thermal denaturation at 10 uM by thermal stability shift assay; how it was run: as §1
T1 sequence (whole entry): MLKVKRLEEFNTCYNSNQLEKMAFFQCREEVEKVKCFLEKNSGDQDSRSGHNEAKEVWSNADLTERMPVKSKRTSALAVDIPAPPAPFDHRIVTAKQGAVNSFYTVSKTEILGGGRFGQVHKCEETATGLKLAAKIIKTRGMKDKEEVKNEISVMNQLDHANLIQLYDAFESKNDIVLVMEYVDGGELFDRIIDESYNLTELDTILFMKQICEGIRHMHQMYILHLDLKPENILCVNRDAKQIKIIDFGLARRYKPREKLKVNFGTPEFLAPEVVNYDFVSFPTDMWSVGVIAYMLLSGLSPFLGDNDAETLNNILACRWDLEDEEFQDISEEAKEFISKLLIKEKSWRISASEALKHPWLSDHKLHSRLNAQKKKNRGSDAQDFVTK

[3] = Binding affinity to RSK4beta assessed as change in thermal denaturation at 10 uM by thermal stability shift assay; how it was run: as §1
[4] = target: Tyrosine-protein kinase Fes/Fps (Homo sapiens) (UniProt P07332); assay: Binding affinity to FES assessed as change in thermal denaturation at 10 uM by thermal stability shift assay; how it was run: as §1
[5] = target: Serine/threonine-protein kinase pim-3 (Homo sapiens, UniProt Q86V86); assay: Binding affinity to PIM3 assessed as change in thermal denaturation at 10 uM by thermal stability shift assay; how it was run: as §1
[6] = target: AP2-associated protein kinase 1 (Homo sapiens) (UniProt Q2M2I8); assay: Binding affinity to AAK1 assessed as change in thermal denaturation at 10 uM by thermal stability shift assay; how it was run: as §1
[7] = target: Glycogen synthase kinase-3 beta (Homo sapiens) (UniProt P49841); assay: Binding affinity to GSK3-beta assessed as change in thermal denaturation at 10 uM by thermal stability shift assay; how it was run: as §1
[8] = target: Serine/threonine-protein kinase pim-1 (Homo sapiens, UniProt P11309); assay: Binding affinity to PIM1 assessed as change in thermal denaturation at 10 uM by thermal stability shift assay; how it was run: as §1
[9] = target: Protein kinase C gamma type (Homo sapiens) (UniProt P05129); assay: Binding affinity to PKCgamma assessed as change in thermal denaturation at 10 uM by thermal stability shift assay; how it was run: as §1
[10] = target: Dual specificity protein kinase CLK1 (Homo sapiens) (UniProt P49759); assay: Binding affinity to CLK1 assessed as change in thermal denaturation at 10 uM by thermal stability shift assay; how it was run: as §1
[11] = target: Casein kinase II subunit alpha' (Homo sapiens) (UniProt P19784); assay: Binding affinity to CK2alpha2 assessed as change in thermal denaturation at 10 uM by thermal stability shift assay; how it was run: as §1
[12] = target: BMP-2-inducible protein kinase (Homo sapiens) (UniProt Q9NSY1); assay: Binding affinity to BIKE assessed as change in thermal denaturation at 10 uM by thermal stability shift assay; how it was run: as §1
[13] = target: T2, cAMP-dependent protein kinase catalytic subunit PRKX (Homo sapiens) (UniProt P51817); assay: Binding affinity to PRKX assessed as change in thermal denaturation at 10 uM by thermal stability shift assay; how it was run: as §1
T2 sequence (whole entry): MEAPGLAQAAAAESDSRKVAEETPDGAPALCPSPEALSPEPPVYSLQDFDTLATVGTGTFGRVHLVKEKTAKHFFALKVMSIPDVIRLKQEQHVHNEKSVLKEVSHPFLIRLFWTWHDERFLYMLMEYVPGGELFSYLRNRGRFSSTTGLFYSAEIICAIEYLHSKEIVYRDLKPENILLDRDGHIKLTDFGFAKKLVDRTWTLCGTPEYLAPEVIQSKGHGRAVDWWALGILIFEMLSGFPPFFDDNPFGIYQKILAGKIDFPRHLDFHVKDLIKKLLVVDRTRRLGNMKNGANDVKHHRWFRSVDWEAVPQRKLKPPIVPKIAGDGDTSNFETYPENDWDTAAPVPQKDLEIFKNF

[14] = target: T3, Dual specificity tyrosine-phosphorylation-regulated kinase 2 (Homo sapiens) (UniProt Q92630); assay: Binding affinity to DYRK2 assessed as change in thermal denaturation at 10 uM by thermal stability shift assay; how it was run: as §1
T3 sequence (whole entry): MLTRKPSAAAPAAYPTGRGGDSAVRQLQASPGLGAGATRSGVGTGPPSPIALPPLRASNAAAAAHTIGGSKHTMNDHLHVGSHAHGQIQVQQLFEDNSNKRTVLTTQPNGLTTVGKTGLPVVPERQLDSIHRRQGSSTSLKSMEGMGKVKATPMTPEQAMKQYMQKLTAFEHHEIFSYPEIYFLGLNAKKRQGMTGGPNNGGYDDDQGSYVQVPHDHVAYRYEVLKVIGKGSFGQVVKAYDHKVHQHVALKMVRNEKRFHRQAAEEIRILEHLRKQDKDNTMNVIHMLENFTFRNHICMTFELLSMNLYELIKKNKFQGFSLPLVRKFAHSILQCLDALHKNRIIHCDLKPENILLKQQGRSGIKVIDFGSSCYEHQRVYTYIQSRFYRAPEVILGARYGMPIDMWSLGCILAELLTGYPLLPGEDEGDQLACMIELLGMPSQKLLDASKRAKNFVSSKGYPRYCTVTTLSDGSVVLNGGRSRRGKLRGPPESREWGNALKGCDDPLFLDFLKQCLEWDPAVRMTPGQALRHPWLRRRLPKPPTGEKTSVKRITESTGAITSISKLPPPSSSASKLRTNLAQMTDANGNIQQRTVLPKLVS

[15] = target: Serine/threonine-protein kinase PLK1 (Homo sapiens) (UniProt P53350); assay: Binding affinity to PLK1 assessed as change in thermal denaturation at 10 uM by thermal stability shift assay; how it was run: as §1
[16] = target: Death-associated protein kinase 3 (Homo sapiens) (UniProt O43293); assay: Binding affinity to N-terminus His6-tagged DAPK3 expressed in Escherichia coli BL21 (DE3) cells coexpressing pCOEX assessed as change in thermal denaturation at 10 uM by thermal stability shift assay
How it was run: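 DAPK3 was expressed in E. coli grown in TB with kanamycin and chloramphenicol at 37 °C, cooled to 25 °C, and induced with 0.5 mM IPTG. Binding was read as thermal-shift ΔTm in °C.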

[17] = target: Ribosomal protein S6 kinase alpha-1 (Homo sapiens) (UniProt Q15418); assay: Binding affinity to RSK1 assessed as change in thermal denaturation at 10 uM by thermal stability shift assay

Sequence of Serine/threonine-protein kinase PLK1 (Homo sapiens) (P53350 whole entry): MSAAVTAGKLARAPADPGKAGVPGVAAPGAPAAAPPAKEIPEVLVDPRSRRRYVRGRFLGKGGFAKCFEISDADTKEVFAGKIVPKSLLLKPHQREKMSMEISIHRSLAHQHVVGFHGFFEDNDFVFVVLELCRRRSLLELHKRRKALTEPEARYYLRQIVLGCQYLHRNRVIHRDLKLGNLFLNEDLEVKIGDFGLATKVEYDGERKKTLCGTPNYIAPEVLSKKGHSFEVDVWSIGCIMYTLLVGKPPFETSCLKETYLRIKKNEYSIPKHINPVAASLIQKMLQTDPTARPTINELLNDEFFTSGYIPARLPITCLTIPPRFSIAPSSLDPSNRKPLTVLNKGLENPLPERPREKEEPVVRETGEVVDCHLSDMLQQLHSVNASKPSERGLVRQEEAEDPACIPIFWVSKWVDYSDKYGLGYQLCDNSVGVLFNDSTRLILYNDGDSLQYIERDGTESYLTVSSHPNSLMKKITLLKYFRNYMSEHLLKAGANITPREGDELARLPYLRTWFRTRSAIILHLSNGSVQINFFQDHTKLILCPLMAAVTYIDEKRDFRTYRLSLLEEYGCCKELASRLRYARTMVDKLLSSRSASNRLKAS
Sequence of Dual specificity protein kinase CLK1 (Homo sapiens) (P49759 whole entry, looked up): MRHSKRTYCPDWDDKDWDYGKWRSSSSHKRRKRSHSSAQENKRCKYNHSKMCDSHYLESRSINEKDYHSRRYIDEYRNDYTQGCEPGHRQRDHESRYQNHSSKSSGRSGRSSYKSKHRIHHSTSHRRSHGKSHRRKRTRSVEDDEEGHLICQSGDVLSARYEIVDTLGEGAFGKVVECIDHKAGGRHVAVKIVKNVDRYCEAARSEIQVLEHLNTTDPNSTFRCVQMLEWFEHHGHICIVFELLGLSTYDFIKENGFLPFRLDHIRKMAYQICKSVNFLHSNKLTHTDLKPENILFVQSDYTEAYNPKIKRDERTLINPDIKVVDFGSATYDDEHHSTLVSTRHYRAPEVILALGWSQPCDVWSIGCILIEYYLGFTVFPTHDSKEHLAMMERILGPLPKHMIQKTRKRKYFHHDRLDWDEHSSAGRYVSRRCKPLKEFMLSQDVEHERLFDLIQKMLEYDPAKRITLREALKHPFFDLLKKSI
Sequence of BMP-2-inducible protein kinase (Homo sapiens) (Q9NSY1 whole entry, looked up): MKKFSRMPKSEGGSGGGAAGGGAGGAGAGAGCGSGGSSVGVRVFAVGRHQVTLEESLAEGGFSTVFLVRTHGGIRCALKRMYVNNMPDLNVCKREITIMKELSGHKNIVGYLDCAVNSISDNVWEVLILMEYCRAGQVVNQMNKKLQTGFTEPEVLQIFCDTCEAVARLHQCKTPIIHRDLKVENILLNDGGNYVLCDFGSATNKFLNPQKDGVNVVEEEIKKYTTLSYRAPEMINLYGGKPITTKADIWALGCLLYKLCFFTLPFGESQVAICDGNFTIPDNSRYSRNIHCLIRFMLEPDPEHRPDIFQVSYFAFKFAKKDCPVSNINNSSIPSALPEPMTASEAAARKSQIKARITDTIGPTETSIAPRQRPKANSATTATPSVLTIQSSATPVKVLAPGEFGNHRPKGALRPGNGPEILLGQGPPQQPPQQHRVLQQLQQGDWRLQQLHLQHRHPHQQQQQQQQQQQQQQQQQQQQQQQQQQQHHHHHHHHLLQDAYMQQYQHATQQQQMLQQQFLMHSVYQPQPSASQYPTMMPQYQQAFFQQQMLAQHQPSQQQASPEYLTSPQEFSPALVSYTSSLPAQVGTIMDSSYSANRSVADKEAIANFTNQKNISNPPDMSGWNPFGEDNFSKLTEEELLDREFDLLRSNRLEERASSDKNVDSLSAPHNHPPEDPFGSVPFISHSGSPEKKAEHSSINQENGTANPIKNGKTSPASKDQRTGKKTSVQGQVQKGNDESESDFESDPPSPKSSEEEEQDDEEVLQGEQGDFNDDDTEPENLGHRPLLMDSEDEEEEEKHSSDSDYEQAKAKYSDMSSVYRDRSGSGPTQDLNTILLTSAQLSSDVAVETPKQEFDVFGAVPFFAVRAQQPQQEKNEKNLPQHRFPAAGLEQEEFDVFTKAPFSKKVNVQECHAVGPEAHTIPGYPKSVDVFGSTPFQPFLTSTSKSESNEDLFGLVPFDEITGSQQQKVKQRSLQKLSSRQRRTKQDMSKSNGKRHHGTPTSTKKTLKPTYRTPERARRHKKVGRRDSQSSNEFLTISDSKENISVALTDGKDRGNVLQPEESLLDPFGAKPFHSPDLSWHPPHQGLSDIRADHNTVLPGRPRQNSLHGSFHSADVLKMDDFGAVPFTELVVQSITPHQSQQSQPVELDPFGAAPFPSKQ
Sequence of Tyrosine-protein kinase Fes/Fps (Homo sapiens) (P07332 whole entry): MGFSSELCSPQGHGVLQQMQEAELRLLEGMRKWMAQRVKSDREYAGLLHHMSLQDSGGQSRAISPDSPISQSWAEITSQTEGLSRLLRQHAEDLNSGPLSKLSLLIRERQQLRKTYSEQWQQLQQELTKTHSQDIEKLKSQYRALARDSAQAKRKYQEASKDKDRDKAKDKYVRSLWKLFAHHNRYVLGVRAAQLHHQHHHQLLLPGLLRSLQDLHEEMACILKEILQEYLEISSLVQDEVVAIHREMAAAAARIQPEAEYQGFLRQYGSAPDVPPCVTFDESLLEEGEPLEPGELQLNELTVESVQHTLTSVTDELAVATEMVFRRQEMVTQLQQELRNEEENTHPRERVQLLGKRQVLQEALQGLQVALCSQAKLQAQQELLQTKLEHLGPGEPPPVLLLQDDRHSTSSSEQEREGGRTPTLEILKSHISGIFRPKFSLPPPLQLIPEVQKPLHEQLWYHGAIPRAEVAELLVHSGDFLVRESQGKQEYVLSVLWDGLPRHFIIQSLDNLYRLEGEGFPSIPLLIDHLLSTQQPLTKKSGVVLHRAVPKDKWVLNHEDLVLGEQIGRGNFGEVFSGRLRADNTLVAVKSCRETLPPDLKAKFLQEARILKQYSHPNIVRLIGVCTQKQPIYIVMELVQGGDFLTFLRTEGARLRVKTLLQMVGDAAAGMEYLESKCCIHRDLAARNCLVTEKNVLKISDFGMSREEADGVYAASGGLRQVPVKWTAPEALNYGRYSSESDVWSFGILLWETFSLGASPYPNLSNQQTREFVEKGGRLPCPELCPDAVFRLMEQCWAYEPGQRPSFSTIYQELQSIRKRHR
Sequence of Serine/threonine-protein kinase pim-1 (P11309 whole entry, looked up): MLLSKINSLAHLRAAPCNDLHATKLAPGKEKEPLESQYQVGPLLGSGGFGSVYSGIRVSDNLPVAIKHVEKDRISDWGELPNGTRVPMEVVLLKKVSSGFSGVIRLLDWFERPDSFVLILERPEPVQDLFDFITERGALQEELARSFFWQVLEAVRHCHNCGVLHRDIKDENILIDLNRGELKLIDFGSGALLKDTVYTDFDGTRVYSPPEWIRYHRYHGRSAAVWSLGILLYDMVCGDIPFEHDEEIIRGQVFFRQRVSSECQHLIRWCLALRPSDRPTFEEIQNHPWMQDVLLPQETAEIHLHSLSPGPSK
Sequence of Death-associated protein kinase 3 (Homo sapiens) (O43293 whole entry, looked up): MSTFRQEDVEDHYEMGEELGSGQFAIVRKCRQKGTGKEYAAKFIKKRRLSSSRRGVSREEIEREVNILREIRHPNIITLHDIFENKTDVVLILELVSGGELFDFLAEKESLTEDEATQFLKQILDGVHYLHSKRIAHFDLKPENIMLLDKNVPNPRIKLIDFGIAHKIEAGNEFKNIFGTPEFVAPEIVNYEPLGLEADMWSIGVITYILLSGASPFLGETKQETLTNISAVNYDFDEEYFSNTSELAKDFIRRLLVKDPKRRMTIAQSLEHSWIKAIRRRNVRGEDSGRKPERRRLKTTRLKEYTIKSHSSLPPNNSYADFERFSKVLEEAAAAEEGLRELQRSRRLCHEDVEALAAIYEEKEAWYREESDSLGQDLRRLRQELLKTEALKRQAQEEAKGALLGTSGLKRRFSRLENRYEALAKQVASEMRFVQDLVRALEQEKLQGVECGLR
Sequence of Serine/threonine-protein kinase 33 (Homo sapiens) (Q9BYT3 whole entry, looked up): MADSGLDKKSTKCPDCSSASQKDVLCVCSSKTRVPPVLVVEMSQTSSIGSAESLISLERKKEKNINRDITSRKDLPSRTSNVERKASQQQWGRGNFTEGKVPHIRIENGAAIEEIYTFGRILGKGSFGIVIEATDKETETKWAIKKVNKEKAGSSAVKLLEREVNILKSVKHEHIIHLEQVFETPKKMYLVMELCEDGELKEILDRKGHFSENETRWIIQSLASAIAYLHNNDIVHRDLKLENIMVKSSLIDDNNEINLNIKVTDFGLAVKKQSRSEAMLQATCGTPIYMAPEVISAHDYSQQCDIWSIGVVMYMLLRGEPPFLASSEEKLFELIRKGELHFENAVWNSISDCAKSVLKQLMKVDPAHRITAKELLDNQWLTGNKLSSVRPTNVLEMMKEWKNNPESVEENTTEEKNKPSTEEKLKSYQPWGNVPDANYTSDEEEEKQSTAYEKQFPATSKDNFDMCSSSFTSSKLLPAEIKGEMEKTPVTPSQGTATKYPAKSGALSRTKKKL

Row | Compound | ΔTm [1] | ΔTm [2] | ΔTm [3] | ΔTm [4] | ΔTm [5] | ΔTm [6] | ΔTm [7] | ΔTm [8] | ΔTm [9] | ΔTm [10] | ΔTm [11] | ΔTm [12] | ΔTm [13] | ΔTm [14] | ΔTm [15] | ΔTm [16] | ΔTm [17]
1 | Cn1c2c(Cl)c(Cl)ccc2c2cc(N)[nH]c(=O)c21 | 0.4 °C | 2.9 °C | 1.2 °C | 0.4 °C | 3.6 °C | 2 °C | 2.9 °C | 4 °C | 0.2 °C | 5.9 °C | 3 °C | 5.2 °C | 0.8 °C | 2.4 °C | 1.4 °C | 2.6 °C | 3.1 °C
2 | CC(=O)NCC1c2c(n(C)c3c(Cl)c(Cl)ccc23)C(=O)NC1(C)C (racemic) | 0.3 °C | 0.6 °C | 0.4 °C | 0.4 °C | 0.7 °C | 0.2 °C | 0.2 °C | 1.1 °C | 0 °C | 2.6 °C | 1 °C | 0.4 °C | 0.7 °C | 0.9 °C | 0.7 °C | 0.8 °C | 0.7 °C
3 | CCN1CCC2(CC1)NC(=O)c1c(c3ccc(Cl)c(Cl)c3n1C)C2C#N (racemic) | 2.1 °C | 0 °C | 0.2 °C | 0.7 °C | 7.1 °C | 0.2 °C | 1.5 °C | 7.4 °C | 4.5 °C | 4 °C | 1.8 °C | -0.5 °C | 3.1 °C | 0.9 °C | 0.4 °C | 4.6 °C | 0 °C
4 | Cn1c2c(c3ccc(Cl)c(Cl)c31)C(C#N)C1(CCN(C(=O)OC(C)(C)C)CC1)NC2=O (racemic) | 0.3 °C | 0 °C | -0.4 °C | 0.4 °C | 0.6 °C | 0.3 °C | -0.2 °C | 0.8 °C | 0.2 °C | 0.5 °C | 0.3 °C | 0 °C | 0.3 °C | 0.3 °C | 0.5 °C | -0.2 °C | 0 °C
5 | CN1CCC2(CC1)NC(=O)c1c(c3ccc(Cl)c(Cl)c3n1C)C2C#N (racemic) | 2.2 °C | 1.5 °C | 0.2 °C | 0.5 °C | 7.2 °C | 0.9 °C | 2.2 °C | 7.7 °C | 3.9 °C | 5.7 °C | 2.7 °C | 0.8 °C | 3.3 °C | 1.3 °C | 0.6 °C | 6.3 °C | 0.5 °C
6 | CCC1(CC)NC(=O)c2c(c3ccc(Cl)c(Cl)c3n2C)C1C#N (stereo unspecified) | 0.6 °C | 0.4 °C | -0.1 °C | 0 °C | 3.4 °C | 1.7 °C | 2 °C | 3.3 °C | 0.8 °C | 3.5 °C | 1 °C | 1.2 °C | 0.8 °C | 0.6 °C | 0.9 °C | 2.4 °C | 0.5 °C
7 | Cn1c2c(Cl)c(Cl)ccc2c2cc[nH]c(=O)c21 | 2.3 °C | 6.4 °C | 4 °C | 0.1 °C | 3.6 °C | 4.6 °C | 1.4 °C | 4 °C | 1.2 °C | 4.6 °C | 2 °C | 8.2 °C | 0.3 °C | 4.1 °C | 1.6 °C | 3.4 °C | 4.6 °C
8 | N#CC1c2c([nH]c3c(Cl)c(Cl)ccc23)C(=O)NC12CCCCC2 (racemic) | 0.5 °C | 1.2 °C | -0.2 °C | -0.4 °C | 4.9 °C | 2.4 °C | 2.6 °C | 4.9 °C | 1.3 °C | 5.4 °C | 1.2 °C | 1.1 °C | 1 °C | 1.4 °C | 0.3 °C | 3.4 °C | 0.4 °C
